Test results reported in ChEMBL document CHEMBL3868627, “Radical scavenging and antibacterial activity of caffemides against gram positive, gram negative and clinical drug resistance bacteria” (Bioorg Med Chem Lett, 2016).

Tests used:
Type in all cases: functional
Staphylococcus aureus [1] = assay: Antibacterial activity against methicillin-resistant Staphylococcus aureus ATCC 43300 assessed as colony forming units at 50 ug/ml measured after 24 hrs by serial dilution method (reference value: 74 +/- 2 10^6CFU)
Method in brief: (§1)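 Bacteria were exposed to test compound over a range of µg/ml concentrations. Viable bacteria were counted by colony forming unit (CFU) assay at set time points (6 h and 24 h for M. smegmatis and S. aureus strains), and untreated bacteria served as the control. Percentage of population killed was calculated relative to the untreated control. Values are means ± S.D of three independent trials.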

Staphylococcus aureus [2] = assay: Antibacterial activity against Staphylococcus aureus ATCC 25923 assessed as colony forming units at 200 ug/ml measured after 24 hrs by serial dilution method (reference value: 77.66 +/- 5.13 10^6CFU)
Pseudomonas aeruginosa [3] = assay: Antibacterial activity against Pseudomonas aeruginosa PAO1 ATCC 15692 assessed as colony forming units at 100 ug/ml measured after 3 hr by serial dilution method (reference value: 141.66 +/- 7.5 10^8CFU)
[4] = tested on: Mycolicibacterium smegmatis; assay: Antibacterial activity against Mycobacterium smegmatis MC2 155 ATCC 700084 assessed as colony forming units at 10 ug/ml measured after 6 hrs by serial dilution method (reference value: 70 +/- 1.73 10^3CFU); method in brief: as §1
Pseudomonas aeruginosa [5] = assay: Antibacterial activity against Pseudomonas aeruginosa PAO1 ATCC 15692 assessed as colony forming units at 1 ug/ml measured after 3 hr by serial dilution method (reference value: 141.66 +/- 7.5 10^8CFU)
Staphylococcus aureus [6] = assay: Antibacterial activity against Staphylococcus aureus ATCC 25923 assessed as colony forming units at 1 ug/ml measured after 24 hrs by serial dilution method (reference value: 77.66 +/- 5.13 10^6CFU)
Staphylococcus aureus [7] = assay: Antibacterial activity against Staphylococcus aureus ATCC 25923 assessed as colony forming units at 500 ug/ml measured after 6 hrs by serial dilution method (reference value: 65.66 +/- 3.51 10^6CFU); method in brief: as §1
[8] = tested on: Mycolicibacterium smegmatis; assay: Antibacterial activity against Mycobacterium smegmatis MC2 155 ATCC 700084 measured after 72 hrs by serial dilution method
[9] = tested on: Mycolicibacterium smegmatis; assay: Antibacterial activity against Mycobacterium smegmatis MC2 155 ATCC 700084 assessed as colony forming units at 200 ug/ml measured after 6 hrs by serial dilution method (reference value: 70 +/- 1.73 10^3CFU); method in brief: as §1
Staphylococcus aureus [10] = assay: Antibacterial activity against Staphylococcus aureus ATCC 25923 assessed as colony forming units at 300 ug/ml measured after 24 hrs by serial dilution method (reference value: 77.66 +/- 5.13 10^6CFU)
Staphylococcus aureus [11] = assay: Antibacterial activity against methicillin-resistant Staphylococcus aureus ATCC 43300 assessed as colony forming units at 100 ug/ml measured after 6 hrs by serial dilution method (reference value: 64.33 +/- 3.51 10^6CFU); method in brief: as §1
Staphylococcus aureus [12] = assay: Antibacterial activity against methicillin-resistant Staphylococcus aureus ATCC 43300 assessed as colony forming units at 100 ug/ml measured after 24 hrs by serial dilution method (reference value: 74 +/- 2 10^6CFU); method in brief: as §1
Pseudomonas aeruginosa [13] = assay: Antibacterial activity against Pseudomonas aeruginosa PAO1 ATCC 15692 assessed as colony forming units at 10 ug/ml measured after 1 hr by serial dilution method (reference value: 85.33 +/- 4.04 10^8CFU)
Pseudomonas aeruginosa [14] = assay: Antibacterial activity against Pseudomonas aeruginosa PAO1 ATCC 15692 assessed as colony forming units at 200 ug/ml measured after 3 hr by serial dilution method (reference value: 141.66 +/- 7.5 10^8CFU)
Pseudomonas aeruginosa [15] = assay: Antibacterial activity against Pseudomonas aeruginosa PAO1 ATCC 15692 assessed as colony forming units at 300 ug/ml measured after 1 hr by serial dilution method (reference value: 85.33 +/- 4.04 10^8CFU)
[16] = tested on: Mycolicibacterium smegmatis; assay: Antibacterial activity against Mycobacterium smegmatis MC2 155 ATCC 700084 assessed as colony forming units at 1 ug/ml measured after 24 hrs by serial dilution method (reference value: 84 +/- 4.35 10^3CFU); method in brief: as §1
Staphylococcus aureus [17] = assay: Antibacterial activity against methicillin-resistant Staphylococcus aureus ATCC 43300 measured after 24 hrs by serial dilution method
Staphylococcus aureus [18] = assay: Antibacterial activity against methicillin-resistant Staphylococcus aureus ATCC 43300 assessed as colony forming units at 50 ug/ml measured after 6 hrs by serial dilution method (reference value: 64.33 +/- 3.51 10^6CFU); method in brief: as §1
Pseudomonas aeruginosa [19] = assay: Antibacterial activity against Pseudomonas aeruginosa PAO1 ATCC 15692 assessed as colony forming units at 200 ug/ml measured after 1 hr by serial dilution method (reference value: 85.33 +/- 4.04 10^8CFU)
Pseudomonas aeruginosa [20] = assay: Antibacterial activity against Pseudomonas aeruginosa PAO1 ATCC 15692 assessed as colony forming units at 50 ug/ml measured after 1 hr by serial dilution method (reference value: 85.33 +/- 4.04 10^8CFU)
[21] = tested on: Mycolicibacterium smegmatis; assay: Antibacterial activity against Mycobacterium smegmatis MC2 155 ATCC 700084 assessed as colony forming units at 500 ug/ml measured after 24 hrs by serial dilution method (reference value: 84 +/- 4.35 10^3CFU); method in brief: as §1
Staphylococcus aureus [22] = assay: Antibacterial activity against Staphylococcus aureus ATCC 25923 assessed as colony forming units at 100 ug/ml measured after 24 hrs by serial dilution method (reference value: 77.66 +/- 5.13 10^6CFU)
Staphylococcus aureus [23] = assay: Antibacterial activity against Staphylococcus aureus ATCC 25923 assessed as colony forming units at 500 ug/ml measured after 24 hrs by serial dilution method (reference value: 77.66 +/- 5.13 10^6CFU)
Staphylococcus aureus [24] = assay: Antibacterial activity against Staphylococcus aureus ATCC 25923 measured after 24 hrs by serial dilution method
Pseudomonas aeruginosa [25] = assay: Antibacterial activity against Pseudomonas aeruginosa PAO1 ATCC 15692 assessed as colony forming units at 300 ug/ml measured after 3 hr by serial dilution method (reference value: 141.66 +/- 7.5 10^8CFU)
Staphylococcus aureus [26] = assay: Antibacterial activity against Staphylococcus aureus ATCC 25923 assessed as colony forming units at 300 ug/ml measured after 6 hrs by serial dilution method (reference value: 65.66 +/- 3.51 10^6CFU); method in brief: as §1
[27] = tested on: Mycolicibacterium smegmatis; assay: Antibacterial activity against Mycobacterium smegmatis MC2 155 ATCC 700084 assessed as colony forming units at 50 ug/ml measured after 6 hrs by serial dilution method (reference value: 70 +/- 1.73 10^3CFU); method in brief: as §1
Staphylococcus aureus [28] = assay: Bactericidal activity against methicillin-resistant Staphylococcus aureus ATCC 43300 at >100 ug/ml measured after 6 and 24 hrs by serial dilution method relative to control; method in brief: as §1
Staphylococcus aureus [29] = assay: Antibacterial activity against Staphylococcus aureus ATCC 25923 assessed as colony forming units at 1 ug/ml measured after 6 hrs by serial dilution method (reference value: 65.66 +/- 3.51 10^6CFU)

SMILES	Activity (Staphylococcus aureus [1]) [×10⁶ CFU]	Activity (Staphylococcus aureus [2]) [×10⁶ CFU]	Activity (Pseudomonas aeruginosa [3]) [×10⁸ CFU]	Activity [4] [×10³ CFU]	Activity (Pseudomonas aeruginosa [5]) [×10⁸ CFU]	Activity (Staphylococcus aureus [6]) [×10⁶ CFU]	Activity (Staphylococcus aureus [7]) [×10⁶ CFU]	Activity [8]	Activity [9] [×10³ CFU]	Activity (Staphylococcus aureus [10]) [×10⁶ CFU]	Activity (Staphylococcus aureus [11]) [×10⁶ CFU]	Activity (Staphylococcus aureus [12]) [×10⁶ CFU]	Activity (Pseudomonas aeruginosa [13]) [×10⁸ CFU]	Activity (Pseudomonas aeruginosa [14]) [×10⁸ CFU]	Activity (Pseudomonas aeruginosa [15]) [×10⁸ CFU]	Activity [16] [×10³ CFU]	Activity (Staphylococcus aureus [17])	Activity (Staphylococcus aureus [18]) [×10⁶ CFU]	Activity (Pseudomonas aeruginosa [19]) [×10⁸ CFU]	Activity (Pseudomonas aeruginosa [20]) [×10⁸ CFU]	also measured
Cc1ccc(O)c(NC(=O)/C=C/c2ccc(O)c(O)c2)c1	26	0	69.66	42.66	126	75.66	0	Dose-dependent effect	6.33	0	20.33	15.66	59.33	38.33	0	62.66	Dose-dependent effect	27.33	14	43	Activity [21]: 0 ×10³ CFU; Activity (Staphylococcus aureus [22]): 0 ×10⁶ CFU; Activity (Staphylococcus aureus [23]): 0 ×10⁶ CFU; Activity (Staphylococcus aureus [24]): Dose-dependent effect; Activity (Pseudomonas aeruginosa [25]): 0 ×10⁸ CFU; Activity (Staphylococcus aureus [26]): 0 ×10⁶ CFU; Activity [27]: 25.33 ×10³ CFU; Activity (Staphylococcus aureus [28]): 100%; Activity (Staphylococcus aureus [29]): 26.33 ×10⁶ CFU
O=C(/C=C/c1ccc(O)c(O)c1)Nc1ccccc1Nc1ccccc1	28.66	0	32.66	38.33	115.33	68.33	0	Dose-dependent effect	15	0	24.33	11.33	50.33	21.33	0	54	Dose-dependent effect	30.33	10.66	35	Activity [21]: 0 ×10³ CFU; Activity (Staphylococcus aureus [22]): 11.66 ×10⁶ CFU; Activity (Staphylococcus aureus [23]): 0 ×10⁶ CFU; Activity (Staphylococcus aureus [24]): Dose-dependent effect; Activity (Pseudomonas aeruginosa [25]): 0 ×10⁸ CFU; Activity (Staphylococcus aureus [26]): 0 ×10⁶ CFU; Activity [27]: 33.66 ×10³ CFU; Activity (Staphylococcus aureus [28]): 100%; Activity (Staphylococcus aureus [29]): 42 ×10⁶ CFU
